Reference: ChEMBL document CHEMBL4219031, “Identification and Characterization of Von Hippel-Lindau-Recruiting Proteolysis Targeting Chimeras (PROTACs) of TANK-Binding Kinase 1” (J Med Chem, 2018)
pIC50, pKd: −log10 of the molar value.

Experiments:
[1] = molecular target: T1, von Hippel-Lindau disease tumor suppressor/Serine/threonine-protein kinase TBK1 (Homo sapiens, UniProt Q9UHD2+P40337); assay: Induction of VHL-mediated TBK1 degradation in human Panc02.13 cells after 16 hrs by Western blot method relative to control; format: cell-based
Method in brief: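 Panc02.13 cells grown in RPMI-1640 with 15% FBS and 10 units/mL human recombinant insulin, exposed to compound for 16 h. For phospho-IRF3 read-out, TLR3 agonist Poly I:C added for the final 3 h. Cells lysed in RIPA buffer with protease/phosphatase inhibitors, lysates clarified at 16,000g, run on SDS-PAGE and immunoblotted for TBK1, pIRF3 and GAPDH.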
Target sequence in this assay (P40337 whole entry, looked up, one chain of several): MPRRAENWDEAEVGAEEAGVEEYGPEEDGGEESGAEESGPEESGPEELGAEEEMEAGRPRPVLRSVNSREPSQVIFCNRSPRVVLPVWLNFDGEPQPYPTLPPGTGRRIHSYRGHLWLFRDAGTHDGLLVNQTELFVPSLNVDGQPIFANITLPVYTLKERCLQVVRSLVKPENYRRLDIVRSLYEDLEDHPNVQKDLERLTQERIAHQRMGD

[2] = molecular target: T1, von Hippel-Lindau disease tumor suppressor/Serine/threonine-protein kinase TBK1; assay: Induction of VHL-mediated TBK1 degradation in human Panc02.13 cells after 16 hrs by Western blot method; format: cell-based
Method in brief: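 For phospho-IRF3 read-out, TLR3 agonist Poly I:C added for the final 3 h. Cells lysed in RIPA buffer with protease/phosphatase inhibitors, lysates clarified at 16,000g, run on SDS-PAGE and immunoblotted for TBK1, pIRF3 and GAPDH.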
Target sequence in this assay (P40337 whole entry, one chain of several): as the sequence (P40337 whole entry, looked up, one chain of several) above

[3] = molecular target: T2, Serine/threonine-protein kinase TBK1 (Homo sapiens, UniProt Q9UHD2); assay: Binding affinity to human full length wild-type TBK1 expressed in mammalian expression system
T2 sequence (Q9UHD2 whole entry): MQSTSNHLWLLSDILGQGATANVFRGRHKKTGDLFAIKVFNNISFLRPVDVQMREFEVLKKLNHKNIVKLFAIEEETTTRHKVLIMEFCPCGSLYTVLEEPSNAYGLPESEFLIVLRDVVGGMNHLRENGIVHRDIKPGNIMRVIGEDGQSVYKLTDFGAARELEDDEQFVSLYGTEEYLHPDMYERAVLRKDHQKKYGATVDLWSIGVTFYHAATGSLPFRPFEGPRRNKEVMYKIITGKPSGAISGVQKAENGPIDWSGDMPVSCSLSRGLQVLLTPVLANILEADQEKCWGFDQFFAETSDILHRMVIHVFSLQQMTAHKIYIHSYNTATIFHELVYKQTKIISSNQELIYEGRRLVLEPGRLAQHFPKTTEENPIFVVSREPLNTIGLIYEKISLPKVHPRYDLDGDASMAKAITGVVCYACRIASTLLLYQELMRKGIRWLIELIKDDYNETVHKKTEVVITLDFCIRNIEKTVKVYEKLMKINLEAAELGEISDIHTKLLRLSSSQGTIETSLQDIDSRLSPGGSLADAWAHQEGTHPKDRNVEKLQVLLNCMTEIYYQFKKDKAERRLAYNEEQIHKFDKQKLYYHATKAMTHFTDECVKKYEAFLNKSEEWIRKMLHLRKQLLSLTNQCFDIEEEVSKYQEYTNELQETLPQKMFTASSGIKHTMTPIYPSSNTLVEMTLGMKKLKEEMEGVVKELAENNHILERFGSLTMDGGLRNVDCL

[4] = molecular target: von Hippel-Lindau disease tumor suppressor/Elongin-C/Elongin-B/HIF1A (Homo sapiens, UniProt P40337+Q15369+Q15370+Q16665); assay: Inhibition of His-tagged VHL/elongin B/elongin C (unknown origin) interaction with HIF1alpha preincubated for 10 mins followed by fluorescin labelled HIF1alpha peptide addition measured after 2 hrs by fluorescence polarization assay; format: protein-complex assay
Method in brief: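 VHL coexpressed and copurified with Elongin B and C (VCB). Compound preincubated 10 min with VHL in 50 mM Tris pH 7.5, 200 mM NaCl, 2 mM DTT, 1% DMSO. Polarization converted to percent binding against control wells; IC50 from four-parameter fit.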

Chain of von Hippel-Lindau disease tumor suppressor/Elongin-C/Elongin-B/HIF1A (P40337 whole entry, looked up): as the sequence (P40337 whole entry, looked up, one chain of several) above
Chain of von Hippel-Lindau disease tumor suppressor/Elongin-C/Elongin-B/HIF1A (Q15369 whole entry, looked up): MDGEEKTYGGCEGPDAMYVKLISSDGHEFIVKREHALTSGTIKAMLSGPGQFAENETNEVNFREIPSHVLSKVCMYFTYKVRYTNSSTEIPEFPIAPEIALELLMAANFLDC
Chain of von Hippel-Lindau disease tumor suppressor/Elongin-C/Elongin-B/HIF1A (Q15370 whole entry, looked up): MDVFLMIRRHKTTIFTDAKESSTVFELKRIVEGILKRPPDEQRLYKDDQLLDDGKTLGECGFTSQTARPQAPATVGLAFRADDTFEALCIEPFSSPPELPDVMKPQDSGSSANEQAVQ
Chain of von Hippel-Lindau disease tumor suppressor/Elongin-C/Elongin-B/HIF1A (Q16665 whole entry, looked up): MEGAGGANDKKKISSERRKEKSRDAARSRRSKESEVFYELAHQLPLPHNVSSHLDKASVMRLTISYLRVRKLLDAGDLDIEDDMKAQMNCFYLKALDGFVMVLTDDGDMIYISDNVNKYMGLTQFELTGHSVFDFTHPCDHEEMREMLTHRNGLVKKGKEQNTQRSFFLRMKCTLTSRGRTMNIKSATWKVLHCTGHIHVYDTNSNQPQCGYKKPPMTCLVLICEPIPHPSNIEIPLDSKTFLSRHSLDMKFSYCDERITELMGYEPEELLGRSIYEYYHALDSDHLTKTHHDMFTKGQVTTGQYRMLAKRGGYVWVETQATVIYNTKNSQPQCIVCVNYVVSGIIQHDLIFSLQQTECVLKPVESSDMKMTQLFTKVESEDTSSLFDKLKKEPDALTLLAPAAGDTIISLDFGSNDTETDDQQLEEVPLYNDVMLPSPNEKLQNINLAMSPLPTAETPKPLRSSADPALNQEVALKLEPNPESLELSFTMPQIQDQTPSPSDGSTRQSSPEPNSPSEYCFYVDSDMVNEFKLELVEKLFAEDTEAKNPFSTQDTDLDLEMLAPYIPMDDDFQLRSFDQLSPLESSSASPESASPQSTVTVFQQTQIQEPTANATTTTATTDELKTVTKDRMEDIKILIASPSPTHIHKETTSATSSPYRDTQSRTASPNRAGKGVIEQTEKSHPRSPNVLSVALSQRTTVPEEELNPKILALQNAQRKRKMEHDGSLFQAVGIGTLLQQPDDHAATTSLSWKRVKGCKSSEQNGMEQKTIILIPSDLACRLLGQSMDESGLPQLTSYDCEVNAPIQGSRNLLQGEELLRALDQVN

Row | Emax [1] [%] | DC50 [2] [nM] | pKd [3] | pIC50 [4] | Compound
1 | 92 | 103 | – | – | Cc1ncsc1-c1ccc(CNC(=O)[C@@H]2C[C@@H](O)CN2C(=O)[C@@H](NC(=O)COCCOCCOCCOCCOc2ccc(Nc3ncc(Br)c(NCCCN(C)C(=O)C4CCC4)n3)cc2)C(C)(C)C)cc1
2 | 96 | 3 | – | – | Cc1ncsc1-c1ccc(CNC(=O)[C@@H]2C[C@@H](O)CN2C(=O)[C@@H](NC(=O)COCCOCCCCOCCCCOCCOCCOc2ccc(Nc3ncc(Br)c(NCCCN(C)C(=O)C4CCC4)n3)cc2)C(C)(C)C)cc1
3 | 96 | 10 | 7.98 | – | Cc1ncsc1-c1ccc(CNC(=O)[C@@H]2C[C@@H](O)CN2C(=O)[C@@H](NC(=O)COCCCOCCCCOCCCOc2ccc(Nc3ncc(Cl)c(NCCCN(C)C(=O)C4CCC4)n3)cc2)C(C)(C)C)cc1
4 | 79 | 88 | – | – | Cc1ncsc1-c1ccc(CNC(=O)[C@@H]2C[C@@H](O)CN2C(=O)[C@@H](NC(=O)COCCCOCCCCCOc2ccc(Nc3ncc(Br)c(NCCCN(C)C(=O)C4CCC4)n3)cc2)C(C)(C)C)cc1
5 | 86 | 71 | – | – | Cc1ncsc1-c1ccc(CNC(=O)[C@@H]2C[C@@H](O)CN2C(=O)[C@@H](NC(=O)COCCOCCOCCCCOc2ccc(Nc3ncc(Br)c(NCCCN(C)C(=O)C4CCC4)n3)cc2)C(C)(C)C)cc1
6 | – | > 1000 | – | – | Cc1ncsc1-c1ccc(CNC(=O)[C@@H]2C[C@@H](O)CN2C(=O)[C@@H](NC(=O)COCCOCCOCCOc2ccc(Nc3ncc(Br)c(NCCCN(C)C(=O)C4CCC4)n3)cc2)C(C)(C)C)cc1
7 | 96 | 6 | – | – | Cc1ncsc1-c1ccc(CNC(=O)[C@@H]2C[C@@H](O)CN2C(=O)[C@@H](NC(=O)COCCOCCCCOCCCCOCCOc2ccc(Nc3ncc(Br)c(NCCCN(C)C(=O)C4CCC4)n3)cc2)C(C)(C)C)cc1
8 | 34 | > 1000 | – | 4.60 | Cc1ncsc1-c1ccc(CNC(=O)[C@@H]2C[C@@H](O)CN2C(=O)[C@H](C)NC(=O)COCCCOCCCCOCCCOc2ccc(Nc3ncc(Br)c(NCCCN(C)C(=O)C4CCC4)n3)cc2)cc1
9 | 90 | 95 | – | – | Cc1ncsc1-c1ccc(CNC(=O)[C@@H]2C[C@@H](O)CN2C(=O)[C@@H](NC(=O)CCCCCOCCCCOCCCCOc2ccc(Nc3ncc(Br)c(NCCCN(C)C(=O)C4CCC4)n3)cc2)C(C)(C)C)cc1
10 | 77 | 121 | 6.56 | – | CCc1cnc(Nc2ccc(OCCCOCCCCOCCCOCC(=O)N[C@H](C(=O)N3C[C@H](O)C[C@H]3C(=O)NCc3ccc(-c4scnc4C)cc3)C(C)(C)C)cc2)nc1NCCCN(C)C(=O)C1CCC1
11 | 96 | 3 | 8.40 | – | Cc1ncsc1-c1ccc(CNC(=O)[C@@H]2C[C@@H](O)CN2C(=O)[C@@H](NC(=O)COCCCOCCCCOCCCOc2ccc(Nc3ncc(I)c(NCCCN(C)C(=O)C4CCC4)n3)cc2)C(C)(C)C)cc1
12 | – | > 1000 | – | – | Cc1ncsc1-c1ccc(CNC(=O)[C@@H]2C[C@@H](O)CN2C(=O)[C@@H](NC(=O)COCCOCCOc2ccc(Nc3ncc(Br)c(NCCCN(C)C(=O)C4CCC4)n3)cc2)C(C)(C)C)cc1
13 | – | > 1000 | – | – | Cc1ncsc1-c1ccc(CNC(=O)[C@@H]2C[C@@H](O)CN2C(=O)[C@@H](NC(=O)COCCCOCCCOc2ccc(Nc3ncc(Br)c(NCCCN(C)C(=O)C4CCC4)n3)cc2)C(C)(C)C)cc1
14 | 70 | 544 | 5.99 | – | Cc1ncsc1-c1ccc(CNC(=O)[C@@H]2C[C@@H](O)CN2C(=O)[C@@H](NC(=O)COCCCOCCCCOCCCOc2ccc(Nc3ncc(C4CCC4)c(NCCCN(C)C(=O)C4CCC4)n3)cc2)C(C)(C)C)cc1
15 | 0 | > 1000 | – | < 4.00 | Cc1ncsc1-c1ccc(CNC(=O)[C@@H]2C[C@@H](O)CN2C(=O)CNC(=O)COCCCOCCCCOCCCOc2ccc(Nc3ncc(Br)c(NCCCN(C)C(=O)C4CCC4)n3)cc2)cc1
16 | 74 | 282 | 6.99 | – | Cc1ncsc1-c1ccc(CNC(=O)[C@@H]2C[C@@H](O)CN2C(=O)[C@@H](NC(=O)COCCCOCCCCOCCCOc2ccc(Nc3ncc(F)c(NCCCN(C)C(=O)C4CCC4)n3)cc2)C(C)(C)C)cc1
17 | 96 | 25 | – | – | Cc1ncsc1-c1ccc(CNC(=O)[C@@H]2C[C@@H](O)CN2C(=O)[C@@H](NC(=O)CCOCCCOCCCOCCCOCCCOc2ccc(Nc3ncc(Br)c(NCCCN(C)C(=O)C4CCC4)n3)cc2)C(C)(C)C)cc1
18 | 96 | 48 | 6.89 | – | C=Cc1cnc(Nc2ccc(OCCCOCCCCOCCCOCC(=O)N[C@H](C(=O)N3C[C@H](O)C[C@H]3C(=O)NCc3ccc(-c4scnc4C)cc3)C(C)(C)C)cc2)nc1NCCCN(C)C(=O)C1CCC1
19 | 71 | 864 | – | 5.00 | CC[C@H](NC(=O)COCCCOCCCCOCCCOc1ccc(Nc2ncc(Br)c(NCCCN(C)C(=O)C3CCC3)n2)cc1)C(=O)N1C[C@H](O)C[C@H]1C(=O)NCc1ccc(-c2scnc2C)cc1
20 | 89 | 92 | 6.57 | – | Cc1cnc(Nc2ccc(OCCCOCCCCOCCCOCC(=O)N[C@H](C(=O)N3C[C@H](O)C[C@H]3C(=O)NCc3ccc(-c4scnc4C)cc3)C(C)(C)C)cc2)nc1NCCCN(C)C(=O)C1CCC1
21 | 76 | 292 | – | – | Cc1ncsc1-c1ccc(CNC(=O)[C@@H]2C[C@@H](O)CN2C(=O)[C@@H](NC(=O)COCCCCCOCCCCOCCCCOCCCCOCCCCCOc2ccc(Nc3ncc(Br)c(NCCCN(C)C(=O)C4CCC4)n3)cc2)C(C)(C)C)cc1
22 | – | > 1000 | – | – | Cc1ncsc1-c1ccc(CNC(=O)[C@@H]2C[C@@H](O)CN2C(=O)[C@@H](NC(=O)COCCCCOc2ccc(Nc3ncc(Br)c(NCCCN(C)C(=O)C4CCC4)n3)cc2)C(C)(C)C)cc1
23 | 96 | 65 | 6.61 | – | Cc1ncsc1-c1ccc(CNC(=O)[C@@H]2C[C@@H](O)CN2C(=O)[C@@H](NC(=O)COCCCOCCCCOCCCOc2ccc(Nc3ncc(C4CC4)c(NCCCN(C)C(=O)C4CCC4)n3)cc2)C(C)(C)C)cc1
24 | – | > 1000 | 6.14 | – | Cc1ncsc1-c1ccc(CNC(=O)[C@@H]2C[C@@H](O)CN2C(=O)[C@@H](NC(=O)COCCCOCCCCOCCCOc2ccc(Nc3nccc(NCCCN(C)C(=O)C4CCC4)n3)cc2)C(C)(C)C)cc1
25 | 96 | 29 | 7.89 | – | Cc1ncsc1-c1ccc(CNC(=O)[C@@H]2C[C@@H](O)CN2C(=O)[C@@H](NC(=O)COCCCOCCCCOCCCOc2ccc(Nc3ncc(C(F)(F)F)c(NCCCN(C)C(=O)C4CCC4)n3)cc2)C(C)(C)C)cc1
26 | 96 | 29 | – | – | Cc1ncsc1-c1ccc(CNC(=O)[C@@H]2C[C@@H](O)CN2C(=O)[C@@H](NC(=O)COCCOCCOCCOCCOCCOc2ccc(Nc3ncc(Br)c(NCCCN(C)C(=O)C4CCC4)n3)cc2)C(C)(C)C)cc1
27 | 75 | 288 | – | 4.80 | CCC[C@H](NC(=O)COCCCOCCCCOCCCOc1ccc(Nc2ncc(Br)c(NCCCN(C)C(=O)C3CCC3)n2)cc1)C(=O)N1C[C@H](O)C[C@H]1C(=O)NCc1ccc(-c2scnc2C)cc1
28 | 88 | 44 | – | 5.26 | Cc1ncsc1-c1ccc(CNC(=O)[C@@H]2C[C@@H](O)CN2C(=O)[C@@H](NC(=O)COCCCOCCCCOCCCOc2ccc(Nc3ncc(Br)c(NCCCN(C)C(=O)C4CCC4)n3)cc2)C(C)C)cc1
29 | 96 | 34 | – | – | Cc1ncsc1-c1ccc(CNC(=O)[C@@H]2C[C@@H](O)CN2C(=O)[C@@H](NC(=O)COCCOCCOCCOCCOCCOCCOc2ccc(Nc3ncc(Br)c(NCCCN(C)C(=O)C4CCC4)n3)cc2)C(C)(C)C)cc1
30 | – | > 1000 | – | – | Cc1ncsc1-c1ccc(CNC(=O)[C@@H]2C[C@@H](O)CN2C(=O)[C@@H](NC(=O)CCCCCOCCOc2ccc(Nc3ncc(Br)c(NCCCN(C)C(=O)C4CCC4)n3)cc2)C(C)(C)C)cc1
